Activity calls are given as the source filed them. No cut-off for these calls is given here.
Legend:
[1] = tested on: Leishmania donovani; test: Induction of reactive oxygen species generation in Leishmania donovani MHOM/IN/80/Dd8 promastigotes at 50 uM measured after 12 hrs by H2DCFDA probe-based flow cytometry (reference value: 7%); format: functional
[2] = tested on: Leishmania donovani; test: Induction of mitochondrial potential loss in Leishmania donovani MHOM/IN/80/Dd8 promastigotes assessed as shift in red to green fluorescence at 50 uM after 48 hrs by JC1 dye-based flow cytometry (reference value: 7.37%); format: functional
Method in brief: (§1)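 Exponential-phase promastigotes were incubated with 50 μM compound for 6−48 h, or 0.1% DMSO vehicle. CCCP (50 μM) served as positive control. After JC-1 staining, the red-to-green fluorescence shift was measured by flow cytometry.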

[3] = Tmax in BALB/c mouse at 50 mg/kg, po administered via gavage by LC-MS/MS analysis; format: ADME, organism-based; conditions: in vivo
[4] = tested on: Leishmania donovani; test: Antileishmanial activity against Leishmania donovani MHOM/IN/80/Dd8 promastigotes infected in BALB/c mouse assessed as reduction in parasite load in spleen at 100 mg/kg, ip administered once daily for 5 days measured 7 days post dose by giemsa staining-based assay relative to control; format: functional; design: scale not given: the % may be the effect or the level left
Method in brief: (§2)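 Hamster-passaged strain was transformed to promastigotes. Stationary-phase cells (2 × 10^7 in 0.2 mL PBS) were injected into the tail vein of BALB/c mice. From day 15 post-infection, mice received compound ip in 8% DMSO in PBS for 5 consecutive days, 5 mice per group. Mice were killed day 7 post-treatment. Liver and spleen burden was read from Giemsa-stained stamp smears as LDU.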

[5] = AUC (0 to infinity) in BALB/c mouse at 50 mg/kg, po administered via gavage by LC-MS/MS analysis; format: ADME, organism-based; design: dose 50 mg/kg, time infinity, route oral; conditions: in vivo
[6] = tested on: Leishmania donovani; test: Induction of mitochondrial potential loss in Leishmania donovani MHOM/IN/80/Dd8 promastigotes assessed as shift in red to green fluorescence at 50 uM after 12 hrs by JC1 dye-based flow cytometry (reference value: 7.37%); format: functional; method in brief: as §1
[7] = tested on: Leishmania donovani; test: Induction of apoptosis in Leishmania donovani MHOM/IN/80/Dd8 promastigotes assessed as early apoptotic cells at 50 uM measured after 24 hrs by Annexin V-FITC/propidium iodide staining based assay (reference value: 6.91%); format: functional
[8] = Apparent volume of distribution in BALB/c mouse at 50 mg/kg, po administered via gavage by LC-MS/MS analysis; format: ADME, organism-based; conditions: in vivo
[9] = tested on: Leishmania donovani; test: Antileishmanial activity against Leishmania donovani MHOM/IN/80/Dd8 promastigotes infected in BALB/c mouse assessed as reduction in parasite load in liver at 25 mg/kg, ip administered once daily for 5 days measured 7 days post dose by giemsa staining-based assay relative to control; format: functional; design: scale not given: the % may be the effect or the level left; method in brief: as §2
[10] = tested on: Leishmania donovani; test: Induction of apoptosis in Leishmania donovani MHOM/IN/80/Dd8 promastigotes assessed as late apoptotic cells at 50 uM measured after 12 hrs by Annexin V-FITC/propidium iodide staining based assay (reference value: 0.02%); format: functional
[11] = tested on: Leishmania donovani; test: Induction of mitochondrial potential loss in Leishmania donovani MHOM/IN/80/Dd8 promastigotes at 50 uM by JC1 dye-based flow cytometry; format: functional, organism-based; conditions: TDE = time-dependent effect; method in brief: as §1
[12] = tested on: Leishmania donovani; test: Induction of mitochondrial membrane disruption in Leishmania donovani MHOM/IN/80/Dd8 promastigotes assessed as increase in cytochrome c release from mitochondria to cytosol at 50 uM measured after 6 to 48 hrs by immunoblot analysis; format: functional, organism-based
Method in brief: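 Promastigotes were treated with 50 μM compound for 6−48 h, or 0.1% DMSO for 48 h. Mitochondrial and cytosolic fractions were immunoblotted for cytochrome c, with COX-IV and β-tubulin as fraction loading controls.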

[13] = tested on: Leishmania donovani; test: Induction of mitochondrial potential loss in Leishmania donovani MHOM/IN/80/Dd8 promastigotes assessed as shift in red to green fluorescence at 50 uM after 24 hrs by JC1 dye-based flow cytometry (reference value: 7.37%); format: functional; method in brief: as §1
[14] = tested on: Leishmania donovani; test: Induction of reactive oxygen species generation in Leishmania donovani MHOM/IN/80/Dd8 promastigotes at 50 uM measured after 24 hrs by H2DCFDA probe-based flow cytometry (reference value: 7%); format: functional
[15] = Clearance in BALB/c mouse at 50 mg/kg, po administered via gavage by LC-MS/MS analysis; format: ADME, organism-based; conditions: in vivo
[16] = AUC (0 to 48 hrs) in BALB/c mouse at 50 mg/kg, po administered via gavage by LC-MS/MS analysis; format: ADME, organism-based; design: time < 48 hr, dose 50 mg/kg, route oral; conditions: in vivo
[17] = tested on: Leishmania donovani; test: Antileishmanial activity against Leishmania donovani MHOM/IN/80/Dd8 amastigotes harboring luciferase reporter gene infected in mouse J774 cells assessed as stimulation of host immunity by measuring change in IL12 level at 50 uM after 48 hrs by ELISA; format: functional, organism-based
Method in brief: (§3)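 Infected J774 macrophages (24 h infection) were treated with 50 μM compound for 48 h. Culture supernatants were assayed by ELISA for TNF-α and IL-12 (Th1) and for TGF-β and IL-10 (Th2), compared with infected untreated cells.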

[18] = tested on: Leishmania donovani; test: Induction of apoptosis in Leishmania donovani MHOM/IN/80/Dd8 promastigotes assessed as early apoptotic cells at 50 uM measured after 48 hrs by Annexin V-FITC/propidium iodide staining based assay (reference value: 6.91%); format: functional
[19] = tested on: Leishmania donovani; test: Induction of apoptosis in Leishmania donovani MHOM/IN/80/Dd8 promastigotes assessed as late apoptotic cells at 50 uM measured after 24 hrs by Annexin V-FITC/propidium iodide staining based assay (reference value: 0.46%); format: functional
[20] = tested on: Leishmania donovani; test: Antileishmanial activity against Leishmania donovani MHOM/IN/80/Dd8 promastigotes infected in BALB/c mouse assessed as reduction in parasite load in liver at 100 mg/kg, ip administered once daily for 5 days measured 7 days post dose by giemsa staining-based assay relative to control; format: functional; design: scale not given: the % may be the effect or the level left; method in brief: as §2
[21] = tested on: Leishmania donovani; test: Induction of morphological changes in Leishmania donovani MHOM/IN/80/Dd8 promastigotes assessed as appearance of round shape parasite at 50 uM after 48 hrs by bright field microscopic analysis; format: functional, organism-based
[22] = tested on: Leishmania donovani; test: Induction of apoptosis in Leishmania donovani MHOM/IN/80/Dd8 promastigotes assessed as early apoptotic cells at 50 uM measured after 12 hrs by Annexin V-FITC/propidium iodide staining based assay (reference value: 6.91%); format: functional
[23] = tested on: Leishmania donovani; test: Induction of apoptosis in Leishmania donovani MHOM/IN/80/Dd8 promastigotes assessed as increase in meta-caspase activity at 50 uM using BOC-GRR-AMC as substrate preincubated for 1 hr followed by substrate addition and measured after 2 hrs by fluorometric assay relative to control; format: functional
Method in brief: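 Log-phase promastigotes treated with 50 μM for 24 and 48 h, with or without 1 h pretreatment with antipain (1 μM) or zVAD-fmk (100 μM). Vehicle control was 0.1% DMSO. Metacaspase activity in cell lysates measured with fluorogenic BOC-GRR-AMC, given as relative fluorescence units per mg protein.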

[24] = tested on: Leishmania donovani; test: Antileishmanial activity against Leishmania donovani MHOM/IN/80/Dd8 amastigotes harboring luciferase reporter gene infected in mouse J774 cells assessed as stimulation of host immunity by measuring change in TNFalpha level at 50 uM after 48 hrs by ELISA; format: functional, organism-based; method in brief: as §3

Cc1cc(-c2ccc(OCCn3c([N+](=O)[O-])cnc3C)cc2)nc2ccccc12
Activity [1]: 31.61% | Activity [2]: 68.76% | Tmax [3]: 45 min | Activity [4]: 81.7% | AUC(0-inf) [5]: 18200 ng·h/mL | Activity [6]: 33.15% | Activity [7]: 4.04% | Vd(app) [8]: 15.98 L/kg | Activity [9]: >62% | Activity [10]: 1.43% | Activity [11]: Tde | Activity [12]: Active | Activity [13]: 54.18% | Activity [14]: 41.41% | CL/F [15]: 45.8 mL/min/kg | AUC(0-t) at 48 h [16]: 18200 ng·h/mL | Activity [17]: inactive | Activity [18]: 18.07% | Activity [19]: 48.14% | Activity [20]: 82.5% | Activity [21]: Active | Activity [22]: 12.89% | fold change (FC) [23]: 3.8 | Activity [24]: inactive
